# Laboratory results as given in ChEMBL document CHEMBL1126247, “Iodoaminopotentidine and related compounds: a new class of ligands with high affinity and selectivity for the histamine H2 receptor” (J Med Chem, 1992).
# Legend:
# [1] = Inhibition of the positive chronotropic response (H2-antagonism) of guinea pig right atrium relative to cimetidine.; type: functional, Cavia porcellus, Cardiac atrium
# [2] = molecular target: Histamine H2 receptor (Cavia porcellus) (UniProt P47747); conditions: Cardiac atrium, 10 uM
# Histamine H2 receptor (Cavia porcellus), sequence (P47747 whole entry): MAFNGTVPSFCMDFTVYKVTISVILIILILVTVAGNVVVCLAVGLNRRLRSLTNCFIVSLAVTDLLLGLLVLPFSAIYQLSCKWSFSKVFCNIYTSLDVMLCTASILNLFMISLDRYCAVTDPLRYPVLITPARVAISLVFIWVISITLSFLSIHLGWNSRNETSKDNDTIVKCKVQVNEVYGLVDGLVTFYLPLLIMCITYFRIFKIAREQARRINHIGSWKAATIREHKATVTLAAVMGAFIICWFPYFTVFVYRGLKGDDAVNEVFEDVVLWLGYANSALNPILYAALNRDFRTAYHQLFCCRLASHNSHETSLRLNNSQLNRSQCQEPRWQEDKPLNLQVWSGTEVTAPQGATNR
# [3] = molecular target: Histamine H2 receptor (Cavia porcellus) (UniProt P47747); assay: Histamine H2 receptor antagonistic activity at a concentration of 0.03 and 1 uM on the isolated guinea pig right atrium.; type: functional, tissue-based; conditions: Cardiac atrium
# [4] = molecular target: Histamine H2 receptor (Cavia porcellus) (UniProt P47747); assay: Inhibition of the positive chronotropic response (histamine H2 receptor antagonism) of guinea pig right atrium relative to cimetidine.; type: functional, tissue-based; conditions: Cardiac atrium
# [5] = molecular target: Muscarinic acetylcholine receptor M3 (Cavia porcellus) (UniProt Q8VH26); conditions: 10 uM
# Muscarinic acetylcholine receptor M3 (Cavia porcellus), sequence (Q8VH26 1-587): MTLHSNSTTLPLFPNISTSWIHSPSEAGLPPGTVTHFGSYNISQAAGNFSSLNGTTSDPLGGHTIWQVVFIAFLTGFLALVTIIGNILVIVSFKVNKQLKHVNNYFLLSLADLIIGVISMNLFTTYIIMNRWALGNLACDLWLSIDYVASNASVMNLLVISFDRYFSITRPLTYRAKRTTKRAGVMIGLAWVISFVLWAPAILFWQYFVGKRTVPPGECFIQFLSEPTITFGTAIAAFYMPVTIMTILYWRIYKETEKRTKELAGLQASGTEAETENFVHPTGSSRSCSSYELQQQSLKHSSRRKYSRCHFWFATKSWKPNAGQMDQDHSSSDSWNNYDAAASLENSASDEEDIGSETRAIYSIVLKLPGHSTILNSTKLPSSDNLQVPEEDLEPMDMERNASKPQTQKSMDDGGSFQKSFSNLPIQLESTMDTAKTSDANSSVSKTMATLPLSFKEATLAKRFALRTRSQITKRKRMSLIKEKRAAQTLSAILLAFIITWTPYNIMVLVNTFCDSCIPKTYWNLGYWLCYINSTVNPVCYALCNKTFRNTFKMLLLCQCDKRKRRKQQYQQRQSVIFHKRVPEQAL
# [6] = molecular target: Histamine H2 receptor (Cavia porcellus) (UniProt P47747); assay: Potency to inhibit the positive chronotropic response (H2-antagonism) of guinea pig right atrium relative to cimetidine.; type: functional, tissue-based; conditions: Cardiac atrium
# [7] = molecular target: Histamine H2 receptor (Cavia porcellus) (UniProt P47747); assay: Histamine H2 receptor antagonistic activity at a concentration of 0.3 uM on the isolated guinea pig right atrium; type: functional, tissue-based; conditions: Cardiac atrium
# [8] = molecular target: Histamine H1 receptor (Cavia porcellus) (UniProt P31389); assay: Histamine H1 receptor antagonistic activity on the isolated guinea pig ileum determined by Schild plot.
# Target sequence in this assay (P31389 whole entry, looked up): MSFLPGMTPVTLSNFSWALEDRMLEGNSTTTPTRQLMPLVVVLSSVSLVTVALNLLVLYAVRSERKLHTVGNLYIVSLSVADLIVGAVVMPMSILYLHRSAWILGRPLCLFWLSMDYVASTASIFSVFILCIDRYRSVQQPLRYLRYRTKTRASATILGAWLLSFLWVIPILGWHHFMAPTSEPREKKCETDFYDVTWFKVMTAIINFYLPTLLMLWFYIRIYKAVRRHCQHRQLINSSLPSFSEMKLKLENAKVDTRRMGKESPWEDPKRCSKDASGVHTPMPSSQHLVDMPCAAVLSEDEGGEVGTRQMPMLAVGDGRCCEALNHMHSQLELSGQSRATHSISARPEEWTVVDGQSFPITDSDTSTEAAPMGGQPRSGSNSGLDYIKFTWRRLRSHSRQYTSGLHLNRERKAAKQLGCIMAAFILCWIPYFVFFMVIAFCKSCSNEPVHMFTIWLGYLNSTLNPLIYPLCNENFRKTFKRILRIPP
# [9] = molecular target: Histamine H2 receptor (Cavia porcellus) (UniProt P47747); conditions: Cardiac atrium
# [10] = molecular target: Histamine H2 receptor (Cavia porcellus) (UniProt P47747); assay: Histamine H2 receptor antagonistic activity at a concentration of 30 uM on the isolated guinea pig right atrium.; type: functional, tissue-based; conditions: Cardiac atrium
# [11] = molecular target: Serotonin 2 (5-HT2) receptor (Rattus norvegicus, UniProt P30994+P08909+P14842); assay: (§1) 5-hydroxytryptamine 2 receptor antagonistic activity on the rat tail artery determined by Schild plot.; type: functional, tissue-based
# Outline: (§2)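 Endothelium-denuded ventral tail artery segments from male Wistar rats (280-350 g), resting force 5 mN, 120 min equilibration with one 1 μM 5-HT priming. Two to three cumulative 5-HT (0.01-10 μM) curves per preparation.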
# [12] = molecular target: Histamine H2 receptor (Cavia porcellus) (UniProt P47747); assay: Histamine H2 receptor antagonistic activity at concentrations of 0.03,0.1 and 0.3 uM on the isolated guinea pig right atrium.; type: functional, tissue-based; conditions: Cardiac atrium
# [13] = molecular target: T1, Serotonin 2 (5-HT2) receptor (Rattus norvegicus) (UniProt P30994+P08909+P14842); assay: as §1; type: functional, tissue-based; outline: as §2
# T1 sequence (P08909 whole entry, looked up): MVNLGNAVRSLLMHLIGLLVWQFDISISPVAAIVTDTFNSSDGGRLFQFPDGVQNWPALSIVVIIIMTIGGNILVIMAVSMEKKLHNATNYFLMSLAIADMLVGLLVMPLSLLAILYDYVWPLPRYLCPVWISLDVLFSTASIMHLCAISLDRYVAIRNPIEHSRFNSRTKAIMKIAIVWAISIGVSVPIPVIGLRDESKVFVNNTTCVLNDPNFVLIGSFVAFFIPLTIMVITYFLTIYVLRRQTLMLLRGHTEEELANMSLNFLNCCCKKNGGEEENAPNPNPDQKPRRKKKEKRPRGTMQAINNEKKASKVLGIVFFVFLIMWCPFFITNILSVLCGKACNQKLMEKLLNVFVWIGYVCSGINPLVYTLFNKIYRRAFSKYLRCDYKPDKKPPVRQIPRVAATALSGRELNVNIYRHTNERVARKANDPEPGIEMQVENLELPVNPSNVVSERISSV
# T1 sequence (P14842 whole entry, looked up): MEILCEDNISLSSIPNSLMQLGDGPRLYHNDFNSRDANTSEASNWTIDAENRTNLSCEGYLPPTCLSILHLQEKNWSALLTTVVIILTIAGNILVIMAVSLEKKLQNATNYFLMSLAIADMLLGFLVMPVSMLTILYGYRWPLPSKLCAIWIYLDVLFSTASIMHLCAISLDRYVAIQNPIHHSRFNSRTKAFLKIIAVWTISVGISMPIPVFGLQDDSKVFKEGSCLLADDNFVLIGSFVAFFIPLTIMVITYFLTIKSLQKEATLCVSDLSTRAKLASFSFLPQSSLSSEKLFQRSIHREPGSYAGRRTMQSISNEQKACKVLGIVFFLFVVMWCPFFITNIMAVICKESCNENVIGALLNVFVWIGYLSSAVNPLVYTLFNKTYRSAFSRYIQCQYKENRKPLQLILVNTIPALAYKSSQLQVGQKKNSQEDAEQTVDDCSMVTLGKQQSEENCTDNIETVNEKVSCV
# T1 sequence (P30994 whole entry, looked up): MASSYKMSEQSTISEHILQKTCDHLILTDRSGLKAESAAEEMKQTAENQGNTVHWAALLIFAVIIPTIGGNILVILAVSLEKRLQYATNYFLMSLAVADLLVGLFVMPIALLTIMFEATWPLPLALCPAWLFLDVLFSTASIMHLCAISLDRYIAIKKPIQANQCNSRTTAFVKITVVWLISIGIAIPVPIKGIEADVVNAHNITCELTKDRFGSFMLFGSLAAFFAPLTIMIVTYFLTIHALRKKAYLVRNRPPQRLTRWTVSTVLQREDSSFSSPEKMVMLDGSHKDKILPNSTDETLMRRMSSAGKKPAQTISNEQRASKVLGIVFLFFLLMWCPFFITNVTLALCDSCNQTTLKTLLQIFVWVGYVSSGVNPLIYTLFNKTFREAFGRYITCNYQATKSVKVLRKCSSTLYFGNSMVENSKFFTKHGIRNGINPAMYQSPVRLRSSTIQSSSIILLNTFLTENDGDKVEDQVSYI
# [14] = molecular target: Histamine H1 receptor (Cavia porcellus) (UniProt P31389); assay: Histamine H1 receptor antagonistic activity at a concentration of 3 and 10 uM on the isolated guinea pig iluem.; type: functional
# Outline: (§3)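 Whole proximal guinea pig ileum segments in Tyrode's solution gassed with 95% O2/5% CO2, isotonic recording at 10 mN load. Cumulative histamine (0.01-3 μM) curves. Antagonist applied 10 min before the curve. pK_B from concentration ratio, or pA2 by Schild plot.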
# Target sequence in this assay (P31389 whole entry): as the sequence (P31389 whole entry, looked up) above
# [15] = molecular target: T2, Adrenergic receptor alpha-1 (Rattus norvegicus) (UniProt P15823+P23944+P43140); assay: (§4) Alpha-1 adrenergic receptor antagonistic activity on the rat aorta determined by Schild plot.; type: functional, tissue-based
# Outline: (§5)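 Endothelium-denuded thoracic aortic rings from the same rats, mounted isometrically, resting force 20 mN. Equilibration 140 min with two primings of 0.1 μM (R)-phenylephrine. Cumulative (R)-phenylephrine (0.003-10 μM) curves recorded with 1 μM (±)-propranolol present.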
# [16] = molecular target: Beta-1 adrenergic receptor (Cavia porcellus) (UniProt B0FL73); assay: Beta-1 Adrenergic receptor antagonistic activity at concentrations of 10 and 30 uM on the isolated guinea pig right atrium.; type: functional, tissue-based; conditions: Cardiac atrium
# Beta-1 adrenergic receptor (Cavia porcellus), sequence (B0FL73 1-467): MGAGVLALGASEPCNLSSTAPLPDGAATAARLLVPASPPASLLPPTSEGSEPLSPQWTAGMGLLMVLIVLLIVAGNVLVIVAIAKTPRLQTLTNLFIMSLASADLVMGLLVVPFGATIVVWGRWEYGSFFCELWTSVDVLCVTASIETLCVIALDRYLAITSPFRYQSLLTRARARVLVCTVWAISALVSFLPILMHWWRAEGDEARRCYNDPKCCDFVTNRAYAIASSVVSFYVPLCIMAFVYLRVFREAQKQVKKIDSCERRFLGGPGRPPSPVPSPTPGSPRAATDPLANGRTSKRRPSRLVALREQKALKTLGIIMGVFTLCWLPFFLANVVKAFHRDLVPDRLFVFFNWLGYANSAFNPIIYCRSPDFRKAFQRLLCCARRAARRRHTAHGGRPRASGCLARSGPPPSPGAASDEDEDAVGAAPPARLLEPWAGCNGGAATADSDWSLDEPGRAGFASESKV
# Outline: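 Spontaneously beating guinea pig right atrium, isometric recording of chronotropic response. Cumulative isoprenaline (0.1-30 nM) curves as reference agonist. Incubation handled as in the H2 protocol. pK_B = -log[antagonist] + log(concentration ratio - 1).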
# [17] = molecular target: Histamine H2 receptor (Cavia porcellus) (UniProt P47747); assay: Histamine H2 receptor antagonistic activity on the isolated guinea pig right atrium determined by Schild plot.; type: functional, tissue-based; conditions: Cardiac atrium
# [18] = molecular target: T3, Adrenergic receptor alpha-1 (Rattus norvegicus, UniProt P15823+P23944+P43140); assay: as §4; type: functional, tissue-based; outline: as §5
# T3 sequence (P15823 whole entry): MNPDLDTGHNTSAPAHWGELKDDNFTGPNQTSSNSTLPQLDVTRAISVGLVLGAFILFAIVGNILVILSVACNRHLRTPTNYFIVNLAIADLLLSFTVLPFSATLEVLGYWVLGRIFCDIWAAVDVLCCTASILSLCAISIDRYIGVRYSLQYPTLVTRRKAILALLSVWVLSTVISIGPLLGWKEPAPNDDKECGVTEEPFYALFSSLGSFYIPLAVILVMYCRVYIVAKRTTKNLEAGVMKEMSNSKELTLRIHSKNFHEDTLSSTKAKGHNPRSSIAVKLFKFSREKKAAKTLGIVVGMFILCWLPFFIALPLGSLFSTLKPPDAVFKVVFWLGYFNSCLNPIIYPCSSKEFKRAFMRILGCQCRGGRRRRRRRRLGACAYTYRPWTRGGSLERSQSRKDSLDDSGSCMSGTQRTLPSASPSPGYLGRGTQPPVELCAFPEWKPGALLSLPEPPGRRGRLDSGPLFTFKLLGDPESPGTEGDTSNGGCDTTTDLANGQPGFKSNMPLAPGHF
# T3 sequence (P23944 whole entry): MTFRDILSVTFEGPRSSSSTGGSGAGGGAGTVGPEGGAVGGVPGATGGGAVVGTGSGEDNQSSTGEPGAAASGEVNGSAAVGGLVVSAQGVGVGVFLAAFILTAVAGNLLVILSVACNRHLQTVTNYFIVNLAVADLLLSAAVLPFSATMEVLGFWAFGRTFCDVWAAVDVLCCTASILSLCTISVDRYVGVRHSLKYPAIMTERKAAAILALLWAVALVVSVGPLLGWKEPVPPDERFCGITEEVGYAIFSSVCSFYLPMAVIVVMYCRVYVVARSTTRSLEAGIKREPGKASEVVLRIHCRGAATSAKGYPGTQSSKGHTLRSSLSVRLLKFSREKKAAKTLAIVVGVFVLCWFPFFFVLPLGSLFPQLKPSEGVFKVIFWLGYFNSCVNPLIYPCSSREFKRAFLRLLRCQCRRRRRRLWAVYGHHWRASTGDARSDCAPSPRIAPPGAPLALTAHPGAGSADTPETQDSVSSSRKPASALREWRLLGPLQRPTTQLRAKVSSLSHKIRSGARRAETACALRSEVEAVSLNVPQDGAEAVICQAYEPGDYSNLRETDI
# T3 sequence (P43140 whole entry): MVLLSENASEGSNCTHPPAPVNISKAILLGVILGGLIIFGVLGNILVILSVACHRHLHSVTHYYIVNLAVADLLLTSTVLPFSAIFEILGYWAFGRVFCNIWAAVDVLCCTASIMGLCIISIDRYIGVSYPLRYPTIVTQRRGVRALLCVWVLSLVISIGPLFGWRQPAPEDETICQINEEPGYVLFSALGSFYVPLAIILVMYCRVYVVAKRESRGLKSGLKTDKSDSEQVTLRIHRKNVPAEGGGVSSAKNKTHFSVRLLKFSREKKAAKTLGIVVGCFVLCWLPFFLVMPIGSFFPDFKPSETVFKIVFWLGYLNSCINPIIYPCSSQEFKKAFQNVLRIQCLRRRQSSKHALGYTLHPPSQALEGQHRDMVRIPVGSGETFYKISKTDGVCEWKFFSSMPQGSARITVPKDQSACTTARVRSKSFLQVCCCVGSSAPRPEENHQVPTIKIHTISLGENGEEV
# [19] = molecular target: Muscarinic acetylcholine receptor M3 (Cavia porcellus) (UniProt Q8VH26); assay: muscarinic acetylcholine receptor M3 antagonistic activity at concentrations of 10 and 30 uM on the isolated guinea pig iluem.; type: functional
# Outline: (§6)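 Guinea pig proximal ileum, isotonic recording under a 10 mN load in gassed Tyrode's solution. Cumulative carbachol (3-300 nM) curves as reference agonist. Antagonist incubated 10 min. pK_B calculated from concentration ratio, or pA2 by Schild plot.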
# [20] = molecular target: Histamine H2 receptor (Cavia porcellus) (UniProt P47747); assay: Histamine H2 receptor antagonistic activity at a concentration of 0.1 uM on the isolated guinea pig right atrium.; type: functional, tissue-based; conditions: Cardiac atrium
# [21] = molecular target: Histamine H1 receptor (Cavia porcellus, UniProt P31389); assay: (§7) Histamine H1 receptor antagonistic activity on the isolated guinea pig ileum determined by Schild plot.; type: functional, tissue-based; conditions: read-out: pA2 (converted); outline: as §3
# Histamine H1 receptor, sequence (P31389 whole entry): as the sequence (P31389 whole entry, looked up) above
# [22] = molecular target: T4, Histamine H2 receptor (Cavia porcellus, UniProt P47747); assay: Inhibition of [125I]APT binding to H2 receptors in guinea pig cerebral membranes.; type: cell membranes
# T4 sequence (P47747 whole entry): as the sequence (P47747 whole entry) above
# Outline: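 Striatal membranes from male Hartley guinea pigs (200-300 g) in 50 mM sodium/potassium phosphate, pH 7.5, with 0.1% gelatin. Stopped with cold buffer containing 0.1% BSA, then filtered on polyethylenimine-treated glass-fiber filters and γ-counted. Azido compounds handled under dim light.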
# [23] = molecular target: Histamine H2 receptor (Cavia porcellus) (UniProt P47747); assay: Histamine H2 receptor antagonism at a concentration of 1 umolar on the isolated guinea pig right atrium.; type: functional, tissue-based; conditions: Cardiac atrium
# [24] = molecular target: Histamine H2 receptor (Cavia porcellus) (UniProt P47747); assay: Histamine H2 receptor antagonistic activity at concentrations of 0.1,0.3 and 1 uM on the isolated guinea pig right atrium.; type: functional, tissue-based; conditions: Cardiac atrium
# [25] = molecular target: Muscarinic acetylcholine receptor M3 (Cavia porcellus) (UniProt Q8VH26); assay: Muscarinic acetylcholine receptor M3 antagonistic activity at concentrations of 10 and 30 uM on the isolated guinea pig iluem.; type: functional; outline: as §6
# [26] = molecular target: Histamine H2 receptor (Cavia porcellus) (UniProt P47747); assay: Histamine H2 receptor antagonistic activity at concentrations of 0.3,1 and 3 uM on the isolated guinea pig right atrium.; type: functional, tissue-based; conditions: Cardiac atrium
# [27] = molecular target: Muscarinic acetylcholine receptor M3 (Cavia porcellus) (UniProt Q8VH26); assay: muscarinic acetylcholine receptor M3 antagonistic activity at concentrations of 3 and 10 uM on the isolated guinea pig iluem.; type: functional; outline: as §6
# [28] = molecular target: T1, Serotonin 2 (5-HT2) receptor (Rattus norvegicus); assay: 5-hydroxytryptamine 2 receptor antagonistic activity at concentrations of3,10 and 30 uM on the rat tail artery.; type: functional, tissue-based; outline: as §2
# [29] = molecular target: Histamine H1 receptor (Cavia porcellus) (UniProt P31389); assay: Histamine H1 receptor antagonistic activity at concentrations of 3 and 10 uM on the isolated guinea pig iluem.; type: functional; outline: as §3
# Target sequence in this assay (P31389 whole entry): as the sequence (P31389 whole entry, looked up) above
# [30] = molecular target: T2, Adrenergic receptor alpha-1 (Rattus norvegicus); assay: Alpha-1 adrenergic receptor antagonistic activity at concentrations of 3,10,30and 100 uM on the rat aorta.; type: functional; outline: as §5
# [31] = molecular target: Histamine H2 receptor (Cavia porcellus) (UniProt P47747); assay: Histamine H2 receptor antagonistic activity at concentrations of 0.03 and 0.1 uM on the isolated guinea pig right atrium.; type: functional, tissue-based; conditions: Cardiac atrium
# [32] = molecular target: Histamine H1 receptor (Cavia porcellus) (UniProt P31389); assay: as §7; type: functional, tissue-based; outline: as §3
# Target sequence in this assay (P31389 whole entry): as the sequence (P31389 whole entry, looked up) above
# [33] = molecular target: Muscarinic acetylcholine receptor M3 (Cavia porcellus, UniProt Q8VH26); assay: muscarinic acetylcholine receptor M3-antagonistic activity on the isolated guinea pig ileum determined by Schild plot.; type: functional, tissue-based; conditions: read-out: pA2 (converted); outline: as §6
# Muscarinic acetylcholine receptor M3, sequence (Q8VH26 whole entry): as the sequence (Q8VH26 1-587) above
# [34] = molecular target: T4, Histamine H2 receptor; assay: Histamine H2 receptor antagonistic activity on the isolated guinea pig right atrium.; conditions: read-out: pA2 (converted)
# [35] = molecular target: Muscarinic acetylcholine receptor M3 (Cavia porcellus) (UniProt Q8VH26); assay: muscarinic acetylcholine receptor M3 antagonistic activity on the isolated guinea pig ileum determined by Schild plot.; type: functional, tissue-based; outline: as §6
structure (smiles),measurement,setting,value
N#CN/C(=N\CCN)NCCCOc1cccc(CN2CCCCC2)c1,Relative potency,[1],36%
same,pKB,[2],5.95
N#CN/C(=N\CCNc1ccccc1[N+](=O)[O-])NCCCCOc1cccc(CN2CCCCC2)c1,pKB,[3],8.04
same,Relative potency,[4],4360%
N#CN/C(=N\CCNC(=O)c1cccc(I)c1)NCCCOc1cccc(CN2CCCCC2)c1,pKB,[5],5.61
same,Relative potency,[6],1480%
same,pKB,[7],7.57
same,Slope,[8],1.25
same,pKB,[9],7.62
N#CN/C(=N\CCCOc1cccc(CN2CCCCC2)c1)N1CCN(C(=O)c2ccccc2)CC1,Relative potency,[1],6%
same,pKB,[10],5.16
N#CN/C(=N\CCNC(=O)c1ccc(N)c(I)c1)NCCCOc1cccc(CN2CCCCC2)c1,pA2,[11],6.06
same,pKB,[12],7.52
same,Slope,[13],1.09
same,pKB,[14],5.96
same,Slope,[15],1.29
same,pKB,[16],4.77
same,Slope,[17],0.9
same,pA2,[18],5.59
same,Relative potency,[4],1440%
same,pKB,[19],5.49
N#CN/C(=N\CCNc1ccccc1[N+](=O)[O-])NCCCOc1cccc(CN2CCCCC2)c1,pKB,[20],7.45
same,Relative potency,[4],1120%
N#CN/C(=N\CCNC(=O)c1ccc(N)cc1)NCCCOc1cccc(CN2CCCCC2)c1 [AMINOPOTENTIDINE],Kb,[21],26900 nM
same,Slope,[17],1.09
same,Relative potency,[6],660%
same,Ki,[22],9.77 nM
same,pKB,[23],7.22
same,pKB,[24],7.28
same,Slope,[8],0.88
same,pKB,[25],5.16
N#CN/C(=N\CCNC(=O)c1ccc(N=[N+]=[N-])c(I)c1)NCCCOc1cccc(CN2CCCCC2)c1,pKB,[26],6.98
same,pKB,[27],5.48
same,pKB,[16],5.12
same,Slope,[17],1.2
same,pKB,[28],6.05
same,pKB,[29],5.62
same,pKB,[30],6.17
same,Relative potency,[4],257%
N#CN/C(=N\CCNC(=O)c1cc(I)c(N)c(I)c1)NCCCOc1cccc(CN2CCCCC2)c1,Kb,[21],1580 nM
same,pKB,[31],7.79
same,Slope,[32],0.91
same,Relative potency,[4],2460%
same,Kb,[33],1700 nM
same,Kb,[34],16.2 nM
same,Slope,[35],1.04
